Experimental data taken from ChEMBL document CHEMBL1135828, “Syntheses and antitumor targeting G1 phase of the cell cycle of benzoyldihydroisoquinolines and related 1-substituted isoquinolines” (J Med Chem, 2002).

Legend:
L1210 (1565) [1] = assay: Inhibitory activity against L 1210 cell proliferation; format: functional, cell-based; conditions: Mus musculus
How it was run: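 L1210 murine leukemia cells grown in RPMI 1640 with 10% fetal calf serum, 2 mM L-glutamine, penicillin/streptomycin and 10 mM Hepes (pH 7.4). Cells exposed to graded drug concentrations for 48 h. Microculture tetrazolium assay read-out; IC50 is the concentration reducing optical density by 50% relative to untreated controls.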

L1210 (1565) [2] = assay: Percent inhibition against cells in G 1 phase by the compound at the dose 5 uM; format: functional; conditions: Mus musculus
L1210 (1565) [3] = assay: Percent inhibition against cells in G 1 phase by the compound at the dose 10 uM; format: functional; conditions: Mus musculus
L1210 (1565) [4] = assay: Percent inhibition against cells in G 1 phase by the compound at the dose 25 uM; format: functional; conditions: Mus musculus
L1210 (1565) [5] = assay: Percent inhibition against cells in G 1 phase by the compound; format: functional, Mus musculus

SMILES | IC50 (L1210 (1565) [1]) [µM] | also measured
COc1cc2ccnc(C(=O)c3ccccc3)c2cc1O | > 10 | –
COc1cc2c(cc1OCc1ccccc1)CCN=C2C(=O)c1ccccc1OC | > 10 | –
C[N+]1=C(C(=O)c2ccccc2)c2ccc(OCc3ccccc3)cc2CC1 | 9.8 | –
COc1cc2c(C(=O)c3ccc(O)cc3)nccc2cc1OCc1ccccc1 | 11.5 | –
COc1cc2c(cc1OCc1ccccc1)CCN=C2C(=O)c1cccc(O)c1 | 5.3 | inhibition at 5 µM (L1210 (1565) [2]): 67%
COc1cc2c(C(=O)c3ccccc3)nccc2cc1OCc1ccccc1 | > 10 | –
COc1ccc(C(=O)C2=[N+](C)CCc3cc(OCc4ccccc4)c(OC)cc32)cc1OC | > 10 | –
COc1cc2c(cc1OCc1ccccc1)CCN=C2C(=O)c1cccc(S(=O)(=O)c2ccc(C)cc2)c1 | 4.1 | inhibition at 25 µM (L1210 (1565) [4]): 70%
CCCCCOc1cc2c(cc1OC)C(C)=NCC2 | 7.7 | Inhibition (L1210 (1565) [5]): 72%
COc1cc2c(cc1OCc1ccccc1)CCN=C2c1ccccc1 | > 10 | –
COc1cc2c(cc1OCc1ccccc1)CCN=C2C(=O)c1cccc(OC(C)=O)c1 | 4.7 | –
COc1cc2c(cc1OCc1ccccc1)CCN=C2C(=O)c1ccccc1O | > 10 | –
COc1cc2c(cc1O)CCN=C2c1ccccc1 | > 10 | –
COc1cc2ccnc(C(=O)c3ccccc3)c2cc1OCc1ccccc1 | > 10 | –
COc1cc2c(C(=O)c3ccccc3O)nccc2cc1OCc1ccccc1 | > 10 | –
CCCCC1=NCCc2cc(OCc3ccccc3)c(OC)cc21 | > 10 | –
COc1ccc(C(=O)C2=NCCc3cc(OCc4ccccc4)c(OC)cc32)cc1OC | 13 | –
COc1cc2c(C(=O)c3cccc(O)c3)nccc2cc1OCc1ccccc1 | 11.6 | –
COc1cc2c(cc1OCc1ccccc1)CCN=C2c1ccccc1O | > 10 | –
COc1cc2c(C(=O)c3ccccc3)nccc2cc1O | > 10 | –
COc1cc2c(cc1OCc1ccccc1)CCN=C2C(=O)c1ccc(O)cc1 | > 10 | –
COc1cc2c(cc1OCc1ccccc1)CCN=C2C(=O)c1ccccc1OS(=O)(=O)c1ccc(C)cc1 | > 10 | –
COc1cc2c(cc1OCc1ccccc1)CCN=C2C(=O)c1ccc(OS(=O)(=O)c2ccc(C)cc2)cc1 | > 10 | –
COc1ccc(COc2cc3ccnc(C(=O)c4ccccc4)c3cc2OC)cc1 | > 10 | –
c1ccc(COc2ccc3c(c2)CCN=C3c2ccccc2)cc1 | > 10 | –

More lines, main results first:

IC50 (L1210 (1565) [1]) [µM] | SMILES | also measured
3.7 | CCCCCOc1cc2c(cc1OC)CCN=C2C(=O)c1ccccc1 | inhibition at 5 µM (L1210 (1565) [2]): 63%
> 10 | CCCCCOc1cc2ccnc(C(=O)c3ccccc3)c2cc1OC | –
1 | CCCCCOc1ccc2c(c1)CCN=C2C(=O)c1ccccc1 | inhibition at 5 µM (L1210 (1565) [2]): 63%
> 10 | COc1cc2c(cc1O)C(C(=O)c1ccccc1)=NCC2 | –
> 10 | COc1ccc(C(=O)C2=NCCc3cc(OCc4ccccc4)ccc32)cc1 | –
3.6 | COc1cc2c(cc1OCc1ccccc1)C(C(=O)c1ccccc1)=NCC2 | –
4.1 | COc1cc2c(cc1OCc1ccccc1)CCN=C2C(=O)c1ccccc1 | inhibition at 10 µM (L1210 (1565) [3]): 85%
4.5 | CCCCCOc1cc2c(cc1OC)C(C(=O)c1ccccc1)=NCC2 | –
6.5 | O=C(C1=NCCc2cc(OCc3ccccc3)ccc21)c1ccccc1 | inhibition at 10 µM (L1210 (1565) [3]): 54%
11.9 | CC(C)COc1ccc2c(c1)CCN=C2C(=O)c1ccccc1 | –
13.1 | C/C=C/COc1cc2c(cc1OC)C(C(=O)c1ccccc1)=NCC2 | –
6.1 | COc1cc2c(cc1OCC(C)C)CCN=C2C(=O)c1ccccc1 | inhibition at 25 µM (L1210 (1565) [4]): 63%
3.8 | CC(C)=CCOc1ccc2c(c1)CCN=C2C(=O)c1ccccc1 | –
> 10 | C/C=C/COc1ccc2c(c1)CCN=C2C(=O)c1ccccc1 | –
1.4 | COc1cccc(C(=O)C2=NCCc3cc(OCc4ccccc4)ccc32)c1 | –
> 10 | COc1cc2c(cc1O)CCN=C2C(=O)c1ccccc1 | –
> 10 | COc1ccc(C(=O)C2=NCCc3cc(OCc4ccccc4)ccc32)cc1OC | –
9.4 | COc1cc2c(cc1OCC=C(C)C)CCN=C2C(=O)c1ccccc1 | inhibition at 25 µM (L1210 (1565) [4]): 65%
12.3 | COc1ccccc1C(=O)C1=NCCc2cc(OCc3ccccc3)ccc21 | –
11.9 | CCOc1cc2c(cc1OC)C(C(=O)c1ccccc1)=NCC2 | –
2.5 | COc1cccc(C(=O)C2=NCCc3cc(OCc4ccccc4)c(OC)cc32)c1 | –
11.1 | COc1ccc(COc2cc3c(cc2OC)C(C(=O)c2ccccc2)=NCC3)cc1 | –
> 10 | CCCCC1=NCCc2cc(OCc3ccccc3)ccc21 | –
